Assay results gathered from unrelated publications.
Compare with care: the assays were run in different laboratories.
Target: Serine/threonine-protein kinase pim-3 (PIM3, Homo sapiens, UniProt Q86V86)

SMILES	assay	conditions	remaining binding
c1cncc(-c2cccc(Nc3nccc(NC4CCCCC4)n3)c2)c1	binding, competition with immobilised ligand	10 µM	71%
COc1ccnn2ncc(-c3ccnc(N(C)C)n3)c12	binding	1 µM	81%
C[C@@H]1CN(c2ccc3ncc(-c4ccc5[nH]nc(C6CC6)c5c4)n3n2)C[C@H](C)O1	binding, competition with immobilised ligand	0.5 µM	33%
COc1ncc2cc3ccccc3nc2c1C#N	cell-free assay, competition with immobilised ligand	5 µM	79%
COc1ccc2c(c1)O[C@H](c1ccc(OC)c(OC)c1)C[C@@H]2NC(=O)C1(c2ccc3c(c2)OC(F)(F)O3)CC1	cell-free assay, competition with immobilised ligand	1 µM	100%
C[C@H]1CCN(c2nccc(-c3cnn4ncccc34)n2)C1	binding	1 µM	81%
CO[C@H]1CC[C@H](CNc2ccc(S(=O)(=O)NC(=O)c3ccc(N4CCN(CC5=C(c6ccc(Cl)cc6)CC(C)(C)CC5)CC4)cc3Oc3cnc4[nH]ccc4c3)cc2[N+](=O)[O-])CC1	cell-free assay, competition with immobilised ligand	1 µM	74%
O=C(c1ccc(Nc2ncc(Cl)c(-c3cc4ccccc4s3)n2)cc1)N1CCC(N2CCCC2)CC1	binding, competition with immobilised ligand	1 µM	75%
C[C@@H]1CN(c2cc(-c3nn(C)c4ccc(OC5(C)CC5)cc34)ncn2)C[C@H](C)O1	cell-free assay, competition with immobilised ligand	1 µM	92%
COc1cnc(Nc2cccc(S(N)(=O)=O)c2)nc1N1CCN(c2ccccc2)C(=O)C1	binding, competition with immobilised ligand	1 µM	100%
O=C1CCc2cc(Nc3cc(OC4CCOCC4)c([N+](=O)[O-])cc3Cl)ccc2N1	cell-free assay, competition with immobilised ligand	1 µM	100%
Cc1cnc(Nc2ccc(C(=O)N3CCC(N4CCCC4)CC3)cc2)nc1-c1cc2ccccc2s1	binding, competition with immobilised ligand	1 µM	60%
CSc1cccnc1N1CCN(Cc2nc3ccccc3[nH]2)CC1	cell-free assay, competition with immobilised ligand	1 µM	94%
CN(C)c1nccc(-c2cnc3ncccn23)n1	binding	1 µM	88%
O=C(Nc1c[nH]nc1C(=O)NC1CCNCC1)c1cc(F)cc(F)c1	binding, competition with immobilised ligand	1 µM	88%
c1cnn2ncc(-c3ccnc(N4CCC45COC5)n3)c2c1	binding	1 µM	84%
C=CC(=O)N1CCC(C(=O)NCC(=O)N2CCN(c3nc(-c4cnc(N)nc4C(F)F)nc(N4CCOCC4)n3)CC2)CC1	binding, competition with immobilised ligand	1 µM	97%
CN(c1nccc(-c2cnn3ncccc23)n1)C1CC1	binding	1 µM	100%
CNC(=O)[C@@H]1CC[C@@H](n2c(-c3ccc4cnccc4c3)nc3ccc(C(=O)NCc4cccc(C(N)=O)c4)cc32)C1	binding, competition with immobilised ligand	1 µM	100%
CC(=O)Nc1c(C(C)=O)c(=O)n(C)c2nc(-c3ccc(Cl)cc3Cl)c(-c3ccc(Cl)cc3)cc12	cell-free assay, competition with immobilised ligand	1 µM	100%
Cc1cnn2ncc(-c3ccnc(N(C)C)n3)c2c1	binding	1 µM	85%
Cc1nccc(COC(=O)N2C[C@@H]3[C@@H](CNC(=O)c4ccc5[nH]nnc5c4)[C@@H]3C2)n1	cell-free assay, competition with immobilised ligand	1 µM	97%
N[C@@H]1CCN(c2nccc(-c3cnn4ncccc34)n2)C1	binding	1 µM	100%
O=C(NCCCN1CCOCC1)c1ccc(Nc2ncc(Cl)c(-c3ccc(Cl)s3)n2)cc1	binding, competition with immobilised ligand	1 µM	100%
